Consider two compounds from ChEMBL document CHEMBL4334444, “Studies of Jatrogossone A as a Reactive Oxygen Species Inducer in Cancer Cellular Models” (J Nat Prod, 2019).

Active and inactive are the calls of the source. No cut-off for these calls is given here.

In series [1] the test system is MCF7. Put plainly: Upregulation of Trx expression in human MCF7 at 1 uM after 24 hrs by Western blot analysis. The format is functional, cell-based. In short, it runs like this: (§1)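 Western blot of KOPN-8 or MCF-7 lysates, 30 μg protein per lane on 4–12% Bis-Tris SDS-PAGE and transferred to nitrocellulose. Blots were probed with an oxidative stress defense antibody cocktail (catalase, SOD1, Trx, smooth muscle actin) and tubulin, and detected with IR-dye secondaries on a LI-COR Odyssey.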

For series [2], the system named is KOPN-8. The series can be described thus: Cytotoxicity against human KOPN8 cells assessed as cell viability at 0.75 to 100 uM after 72 hrs in presence of pan caspase inhibitor, Z-VAD-FMK by CellTiter-Glo assay. In kind it is functional, cell-based.
The subject of series [3] is MCF7. The series can be described thus: Antiproliferative activity against human MCF7 cells assessed as reduction in cell viability at 0.1 to 250 uM by CellTiter-Glo assay. In kind it is functional, cell-based. The method, boiled down: (§2)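 CellTiter-Glo luminescent viability readout. Cells kept at 37 °C under 5% CO2. HMEC primary cells grown in basal medium with growth kit; leukemia lines and murine BCR-ABL (WT, Bax/Bak DKO) cultured per earlier description. Positive controls: staurosporine 25 μM, gambogic acid 10 μM, a toxic quinoline. At least two biological replicates in technical triplicate; luminescence normalized to untreated controls; EC50 computed.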

In series [4] the test system is MCF7. The series can be described thus: Upregulation of Trx level in human MCF7 at 1 uM after 3 to 6 hrs by Western blot analysis. The format is functional, cell-based. In short, it runs like this:
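MCF-7 cells were exposed to compound for 3 or 6 h. Lysates were made in Tris-HCl pH 7.5 RIPA-type buffer with protease/phosphatase inhibitors and quantified by BCA. 30 μg protein per lane was run on 4–12% Bis-Tris SDS-PAGE in MES and transferred to nitrocellulose. Blots were probed for thioredoxin with tubulin as reference, detected with IR-dye secondaries (1:15 000) and scanned on an infrared imager.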

Series [5] concerns KOPN-8. The series can be described thus: Upregulation of Trx expression in human KOPN8 at 1 uM after 24 hrs by Western blot analysis. In kind it is functional, cell-based. In short, it runs like this: as §1
Series [6] has as its system KOPN-8. Put plainly: Induction of apoptosis in human KOPN8 cells assessed as increase in cleaved PARP 1 level at 1 to 10 uM after 3 hrs by Western blot analysis. In kind it is functional, cell-based. In short, it runs like this:
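Western blot of KOPN-8 and MCF-7 lysates made in RIPA-type buffer (Tris pH 7.5, Triton X-100, deoxycholate, SDS) with protease and phosphatase inhibitors. 30 μg protein per lane was run on 4–12% Bis-Tris SDS-PAGE and transferred to nitrocellulose. Blots were probed for cleaved caspase-7 and PARP-1 and detected with IR-dye secondaries. Menadione served as positive control: 10 μM in KOPN-8, 30 μM in MCF-7. Blots are representative of three independent experiments.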

Series [7] is described as follows: Half life in simulated gastric fluid. In kind it is ADME.
In series [8] the test system is HMEC. Put plainly: Induction of ROS generation in human HMEC cells at 30 uM incubated for 1 hr by CellROX green reagent based fluorescence assay. The format is cell-based. The method, boiled down:
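CellROX green ROS assay: cells exposed 1 h at 37 °C (30 μM) with DMSO 0.5% (v/v) negative control, menadione 10 μM positive control, ± NAC (100 μM per figure legend). CellROX green added at 5 μM final, 30 min more; washed, fixed in 4% paraformaldehyde 15 min, fluorescence read at 485 ex/535 em. Mean and SD of at least three experiments; two-way ANOVA.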

Series [9] relates to U2OS. Put plainly: Induction of apoptosis in human U2OS cells assessed as increase in caspase 3/7 activity incubated for 24 hrs by caspase 3/7 reagent based ApoTox-Glo triplex assay. In kind it is functional, cell-based. In short, it runs like this:
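ApoTox-Glo Triplex assay in KOPN-8 or U2OS cells. Cells were incubated 12 h at 37 °C, then treated 24 h across 100–0.15 μM. Viability (GF-AFC, 400Ex/505Em) and cytotoxicity (bis-AAF-R110, 485Ex/520Em) were read after 30 min at 37 °C. Caspase-Glo 3/7 luminescence was then read after 0.5 h at room temperature. Values are mean ± SEM of three independent experiments.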

Series [10] relates to B-ALL. Put plainly: Cytotoxicity against BCR-ABL p185-positive mouse B-ALL cells overexpressing human MCL-1 assessed as inhibition of cell viability after 24 hrs by AnnexinV-FITC/propidium iodide staining based flow cytometric analysis. In kind it is functional.
For series [11], the system named is B-ALL. Put plainly: Cytotoxicity against BCR-ABL p185-positive mouse B-ALL cells overexpressing human BCL-2 assessed as inhibition of cell viability after 24 hrs by AnnexinV-FITC/propidium iodide staining based flow cytometric analysis. The format is functional.
In series [12] the test system is KOPN-8. The series can be described thus: Cell cycle arrest in human KOPN8 cells assessed as decrease in accumulation at G1/G0 phase at 10 uM incubated for 24 hrs by propidium iodide staining based flow cytometric analysis relative to control. In kind it is functional. The settings on record: KOPN-8, 24 h. In short, it runs like this:
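KOPN-8 plated at 1.00 × 10^6 cells/plate, held 12 h at 37 °C, treated 24 h at 10 μM; DMSO vehicle and 2 μM staurosporine as controls. Cells fixed in cold methanol, RNase-treated, stained with PI (50 μg/mL); cell-cycle distribution by flow cytometry.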

In series [13] the test system is MDA-MB-231. The series can be described thus: Induction of ROS colocalization in mitochondria of human MDA-MB-231 cells at 30 uM incubated for 1 hr by CellROX green reagent/mitotracker deep red staining based confocal microscopic method. The format is functional, cell-based. The method, boiled down: (§3)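 MDA-MB-231 plated at 4 × 10^4/well in phenol-red-free medium, 12 h at 37 °C; for rescue, NAC 100 μM pretreatment 0.5 h. Compound 30 μM or DMSO for 1 h, then CellROX green 5 μM final, MitoTracker Deep Red 250 nM, Hoechst 33342 500 nM (0.5 h before imaging). Washed twice, live spinning-disk confocal at 63×; two independent experiments.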

Series [14] relates to U2OS. The series can be described thus: Antiproliferative activity against human U2OS assessed as reduction in cell viability at >10 uM by CellTiter-Glo assay. In kind it is functional, cell-based. In short, it runs like this: as §2
A short description of series [15]: Protein binding in human plasma. In kind it is ADME, cell-free. Conditions: read-out: PPB (converted).
Series [16] relates to MCF7. Put plainly: Induction of mitochondrial membrane potential loss in human MCF7 cells at 30 uM after 24 to 48 hrs by TMRM staining based flow cytometric analysis. In kind it is functional, cell-based. The method, boiled down: (§4)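 TMRM flow cytometry. KOPN-8 (4 × 10^4 or 5 × 10^5 per well) or MCF-7 (2 × 10^4 or 2 × 10^5 per well) were seeded 24 h, then treated 24–48 h. FCCP 10 μM was added 10 min before staining as positive control. Cells were stained with TMRM 100 nM for 0.5 h, then PBS-washed, resuspended in PBS with 1% FBS and analysed by flow cytometry; DAPI flagged compromised cells.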

Series [17] concerns MDA-MB-231. The series can be described thus: Induction of ROS colocalization in mitochondria of human MDA-MB-231 cells at 30 uM incubated for 1 hr in presence of NAC by CellROX green reagent/mitotracker deep red staining based confocal microscopic method. In kind it is functional, cell-based. The method, boiled down: as §3
Series [18] has as its system PBMC. Put plainly: Cytotoxicity against human PBMC cells assessed as cell viability at >100 uM by CellTiter-Glo assay. In kind it is cell-based. In short, it runs like this:
as §2

The test system of series [19] is KOPN-8. Put plainly: Induction of mitochondrial membrane potential loss in human KOPN8 cells at 1 to 3 uM after 24 to 48 hrs by TMRM staining based flow cytometric analysis. The format is functional, cell-based. The method, boiled down:
as §4

For series [20], the system named is B-ALL. Put plainly: Cytotoxicity against BCR-ABL p185-positive human B-ALL cells harboring MCL-1 triple knock out mutant assessed as inhibition of cell viability after 24 hrs by AnnexinV-FITC/propidium iodide staining based flow cytometric analysis. The format is functional.

Take `CC1=C2CC(C)(C)/C=C/C(=O)/C(C)=C\C3=C[C@H](C)C[C@]3(O2)C1=O` [JATROPHONE]: the result in series [1], in [2] and in series [5] was inactive. Besides, the inhibition result in series [3] is “Active”. For the same compound, the result in series [4] and in series [6] was Active.

The compound `CC(=O)O[C@H]1/C2=C/[C@@H](C)C(=O)C[C@H]3[C@@H](/C=C(\C)C(=O)[C@H]2C[C@H]1C)C3(C)C` gave a half-life in [7] of 124 h. Further, the values for the Activity result in series [8], in series [9] and in [18] were “Toxic”, “Dose-dependent effect” and “Non-Toxic”, respectively. In addition, the IC50 in series [10] was 3.31 µM; in [11] it was 7.52 µM; in [20] it was 19.6 µM. Besides, the inhibition at 10 µM in series [12] amounted to 5%. Besides, the outcome in series [13] and in series [19] was Active. Further, the inhibition entry in series [14] was “Active”. Moreover, in [15], the fraction unbound is 0.16. Moreover, the result in [16] and in [17] was inactive.
